Test results as given in article PMC8378419 (ACS chemical neuroscience, 2019).

How the values were obtained:
[1] = biological target: T1, hD3 (Homo sapiens, UniProt P35462); experiment: radioligand competition, [3H]N-methylspiperone; assay type: binding; details: Cheng-Prusoff
In short: (§1)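 Radioligand displacement used [3H]N-methylspiperone at human D3 or D4 receptors stably expressed in HEK293 cells. Samples were run in triplicate. IC50 values were converted to Ki with the Cheng–Prusoff equation and given as pKi (−logKi).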

[2] = biological target: T2, hD4 (Homo sapiens, UniProt P21917); experiment: radioligand competition, [3H]N-methylspiperone; assay type: binding; details: Cheng-Prusoff
T2 sequence (P21917 1-419): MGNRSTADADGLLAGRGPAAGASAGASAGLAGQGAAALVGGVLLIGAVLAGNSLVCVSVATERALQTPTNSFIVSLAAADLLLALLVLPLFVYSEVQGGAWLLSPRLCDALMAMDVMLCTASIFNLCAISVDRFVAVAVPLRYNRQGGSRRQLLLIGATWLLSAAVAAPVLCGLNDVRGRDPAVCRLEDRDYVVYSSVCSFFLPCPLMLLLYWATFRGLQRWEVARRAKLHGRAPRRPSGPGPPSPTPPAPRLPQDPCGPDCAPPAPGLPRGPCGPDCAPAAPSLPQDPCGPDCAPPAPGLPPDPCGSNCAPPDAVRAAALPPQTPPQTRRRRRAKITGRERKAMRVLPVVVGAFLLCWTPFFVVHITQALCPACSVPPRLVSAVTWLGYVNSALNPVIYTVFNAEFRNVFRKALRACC
In short: as §1

[3] = biological target: T3, α1a-AR (Homo sapiens, UniProt P35348); experiment: radioligand competition, [3H]prazosin; assay type: binding; details: Cheng-Prusoff
T3 sequence (P35348 1-466): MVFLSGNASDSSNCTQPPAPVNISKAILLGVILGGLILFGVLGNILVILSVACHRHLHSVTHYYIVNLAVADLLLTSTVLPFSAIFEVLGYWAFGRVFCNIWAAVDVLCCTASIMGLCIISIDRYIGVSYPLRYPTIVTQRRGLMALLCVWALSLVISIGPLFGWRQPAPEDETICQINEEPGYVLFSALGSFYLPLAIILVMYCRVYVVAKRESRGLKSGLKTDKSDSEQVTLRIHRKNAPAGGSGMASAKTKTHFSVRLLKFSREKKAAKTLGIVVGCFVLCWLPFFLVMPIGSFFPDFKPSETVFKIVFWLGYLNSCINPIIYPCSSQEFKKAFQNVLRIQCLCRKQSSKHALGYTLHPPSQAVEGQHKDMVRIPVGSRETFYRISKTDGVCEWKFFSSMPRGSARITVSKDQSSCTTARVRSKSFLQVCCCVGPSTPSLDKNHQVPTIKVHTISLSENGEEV
In short: (§2)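 Binding was measured with [3H]prazosin on cloned human α1-adrenoceptor subtypes expressed in CHO cells. Each experiment was run in triplicate.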

[4] = biological target: T4, α1b-AR (Homo sapiens, UniProt P35368); experiment: radioligand competition, [3H]prazosin; assay type: binding; details: Cheng-Prusoff
T4 sequence (P35368 1-520): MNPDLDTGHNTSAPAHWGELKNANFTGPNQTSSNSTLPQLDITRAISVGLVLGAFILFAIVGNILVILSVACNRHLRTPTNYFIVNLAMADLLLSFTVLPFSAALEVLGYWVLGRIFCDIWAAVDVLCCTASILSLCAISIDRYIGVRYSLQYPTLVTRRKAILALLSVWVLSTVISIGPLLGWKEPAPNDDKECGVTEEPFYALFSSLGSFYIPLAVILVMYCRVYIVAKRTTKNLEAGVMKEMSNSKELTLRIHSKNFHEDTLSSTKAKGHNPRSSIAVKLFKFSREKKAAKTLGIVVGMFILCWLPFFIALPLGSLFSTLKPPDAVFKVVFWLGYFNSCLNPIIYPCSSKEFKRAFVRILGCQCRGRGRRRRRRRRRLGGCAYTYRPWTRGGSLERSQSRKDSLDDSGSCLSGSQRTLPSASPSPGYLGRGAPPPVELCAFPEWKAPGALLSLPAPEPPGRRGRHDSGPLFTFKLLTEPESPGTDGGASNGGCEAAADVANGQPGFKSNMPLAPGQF
In short: as §2

[5] = biological target: T5, α1d-AR (Homo sapiens, UniProt P25100); experiment: radioligand competition, [3H]prazosin; assay type: binding; details: Cheng-Prusoff
T5 sequence (P25100 1-572): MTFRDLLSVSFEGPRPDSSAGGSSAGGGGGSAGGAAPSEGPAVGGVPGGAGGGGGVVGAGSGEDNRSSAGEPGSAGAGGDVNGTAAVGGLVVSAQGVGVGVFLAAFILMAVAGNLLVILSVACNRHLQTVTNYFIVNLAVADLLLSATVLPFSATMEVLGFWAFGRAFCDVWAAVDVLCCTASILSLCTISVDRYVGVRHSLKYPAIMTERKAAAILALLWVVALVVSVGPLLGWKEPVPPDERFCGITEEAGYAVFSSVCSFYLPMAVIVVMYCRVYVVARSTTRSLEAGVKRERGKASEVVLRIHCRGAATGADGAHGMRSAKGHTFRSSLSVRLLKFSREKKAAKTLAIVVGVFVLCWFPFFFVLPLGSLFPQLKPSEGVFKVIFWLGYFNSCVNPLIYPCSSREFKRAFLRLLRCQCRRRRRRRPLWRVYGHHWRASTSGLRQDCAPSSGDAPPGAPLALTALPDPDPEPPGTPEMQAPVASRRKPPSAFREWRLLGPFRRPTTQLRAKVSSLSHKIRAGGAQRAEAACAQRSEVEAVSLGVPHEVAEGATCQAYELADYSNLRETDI
In short: as §2

[6] = biological target: T6, 5-HT1A (Homo sapiens, UniProt P08908); experiment: radioligand competition, [3H]8-OH-DPAT; assay type: binding; details: Cheng-Prusoff
T6 sequence (P08908 1-422): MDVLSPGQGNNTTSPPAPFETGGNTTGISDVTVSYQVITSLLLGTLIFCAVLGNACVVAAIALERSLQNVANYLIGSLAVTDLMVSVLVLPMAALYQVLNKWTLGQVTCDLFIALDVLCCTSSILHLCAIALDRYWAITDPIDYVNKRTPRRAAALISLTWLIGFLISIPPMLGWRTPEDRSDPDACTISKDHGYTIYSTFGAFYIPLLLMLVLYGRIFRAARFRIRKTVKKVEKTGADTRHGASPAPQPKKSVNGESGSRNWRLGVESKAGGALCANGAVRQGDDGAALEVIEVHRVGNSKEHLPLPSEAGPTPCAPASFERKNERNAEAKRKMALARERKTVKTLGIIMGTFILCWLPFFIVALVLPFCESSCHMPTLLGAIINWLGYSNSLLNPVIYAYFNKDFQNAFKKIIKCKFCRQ
In short: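 Human cloned 5-HT1A receptors expressed in HeLa cells were labelled with [3H]8-OH-DPAT and displaced by the test compound. Each experiment was run in triplicate.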

[7] = biological target: T6, 5-HT1A; experiment: […]GTPγS binding; assay type: biochemical; details: agonist
[8] = biological target: T1, hD3; experiment: mitogenesis assay; assay type: cell-based; details: full agonist
[9] = biological target: D1 (Homo sapiens, UniProt P21728); experiment: cAMP assay; assay type: cell-based; details: antagonist
Sequence of D1 (P21728 whole entry): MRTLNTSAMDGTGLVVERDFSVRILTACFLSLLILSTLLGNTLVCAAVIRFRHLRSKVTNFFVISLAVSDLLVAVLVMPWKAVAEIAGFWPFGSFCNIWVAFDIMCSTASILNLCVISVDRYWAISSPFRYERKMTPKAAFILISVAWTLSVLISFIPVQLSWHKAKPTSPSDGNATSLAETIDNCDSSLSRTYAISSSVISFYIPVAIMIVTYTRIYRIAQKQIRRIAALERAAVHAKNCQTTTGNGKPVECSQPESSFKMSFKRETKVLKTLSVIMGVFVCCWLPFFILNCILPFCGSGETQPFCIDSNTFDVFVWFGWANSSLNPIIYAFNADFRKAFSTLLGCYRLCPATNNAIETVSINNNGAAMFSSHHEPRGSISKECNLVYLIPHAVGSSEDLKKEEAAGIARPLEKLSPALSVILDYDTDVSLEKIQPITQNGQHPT

T1 sequence (P35462 whole entry): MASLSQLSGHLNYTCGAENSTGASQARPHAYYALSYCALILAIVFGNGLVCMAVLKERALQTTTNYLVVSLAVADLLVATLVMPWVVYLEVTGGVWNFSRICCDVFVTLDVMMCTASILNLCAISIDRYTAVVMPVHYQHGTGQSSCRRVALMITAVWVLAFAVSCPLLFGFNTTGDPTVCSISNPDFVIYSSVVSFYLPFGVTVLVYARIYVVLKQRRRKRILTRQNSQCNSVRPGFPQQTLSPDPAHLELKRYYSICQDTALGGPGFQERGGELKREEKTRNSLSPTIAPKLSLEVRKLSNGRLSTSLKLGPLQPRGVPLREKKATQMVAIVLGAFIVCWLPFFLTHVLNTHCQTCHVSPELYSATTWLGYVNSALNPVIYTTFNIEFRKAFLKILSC

Row | Compound | pKi, human cloned receptor / D3 [1] | pKi, human cloned receptor / D4 [2] | pKi, human cloned receptor / α1 ^a [3] | pKi, human cloned receptor / D2 [4] | pKi, human cloned receptor / α1 ^d [5] | pKi, human cloned receptor / 5-HT1A [6] | Functional profile of 8 / pEC50 (pIC50) [7] | Functional profile of 8 / pEC50 (pIC50) [8] | pKi, human cloned receptor / α1 ^a [4] | Functional profile of 8 / pEC50 (pIC50) [9] | pKi, human cloned receptor / D3 [3] | pKi, human cloned receptor / D3 [4] | pKi, human cloned receptor / D3 [5]
1 | COc1cccc(OC)c1OCCNCC1COCC(c2ccccc2)(c2ccccc2)O1 (centres unmarked) [compound 2, 2] | 6.34 | 5.77 | – | – | – | – | – | – | – | – | – | – | –
2 | c1ccc(OCCNCC2COCC(c3ccccc3)(c3ccccc3)O2)cc1 (centres unmarked) [compound 4, N-((6,6-diphenyl-1,4-dioxan-2-yl)methyl)-2-phenoxyethan-1-amine] | 7.92 | – | – | – | – | – | – | – | – | – | – | – | –
3 | COc1cccc(OCCNCC2COCC(c3ccccc3)(c3ccccc3)O2)c1 (centres unmarked) [compound 7, N-((6,6-Diphenyl-1,4-dioxan-2-yl)methyl)-2-(3-methoxyphenoxy)ethanamine] | 7.37 | 6.45 | 6.41 | < 6 | 6.98 | 8.91 | – | – | – | – | – | – | –
4 | Oc1cccc(OCCNCC2COCC(c3ccccc3)(c3ccccc3)O2)c1 (centres unmarked) [compound 8, 3-(2-(((6,6-Diphenyl-1,4-dioxan-2-yl)methyl)amino)ethoxy)phenol] | – | – | < 6 | – | 6.56 | – | 8.28 ± 0.15 | 8.99 ± 0.09 | < 6 | 5.49 ± 0.10 | – | – | –
5 | COc1ccc(OCCNCC2COCC(c3ccccc3)(c3ccccc3)O2)cc1 (centres unmarked) [compound 9, N-((6,6-Diphenyl-1,4-dioxan-2-yl)methyl)-2-(4-methoxyphenoxy)ethanamine] | 6.41 | 6.45 | – | – | – | 7.17 | – | – | – | – | < 6 | < 6 | < 6
6 | Oc1ccc(OCCNCC2COCC(c3ccccc3)(c3ccccc3)O2)cc1 (centres unmarked) [compound 10, 10] | 7.37 | 6.49 | 6.56 | < 6 | 7.01 | 7.59 | – | – | – | – | – | – | –
7 | COc1cccc(OCCNCC2COCC(c3ccccc3)(c3ccccc3)O2)c1OC (centres unmarked) [compound 11, 2-(2,3-Dimethoxyphenoxy)-N-((6,6-diphenyl-1,4-dioxan-2-yl)methyl)ethanamine] | 6.79 | 6.87 | – | – | – | – | – | – | – | – | – | – | –
8 | COc1ccc(OCCNCC2COCC(c3ccccc3)(c3ccccc3)O2)cc1OC (centres unmarked) [compound 12, 2-(3,4-Dimethoxyphenoxy)-N-((6,6-diphenyl-1,4-dioxan-2-yl)methyl)ethanamine] | 6.10 | 5.84 | – | – | – | 7.71 | – | – | – | – | < 6 | < 6 | < 6
9 | c1ccc(C2(c3ccccc3)COCC(CNCCOc3ccc4c(c3)OCO4)O2)cc1 (centres unmarked) [compound 13, 2-(Benzo[d][1,3]dioxol-5-yloxy)-N-((6,6-diphenyl-1,4-dioxan-2-yl)methyl)ethanamine] | 6.99 | 6.79 | 6.32 | < 6 | 6.81 | 8.04 | – | – | – | – | – | – | –
